Consider 98 compounds from ChEMBL document CHEMBL4513216, “Probing the Open Global Health Chemical Diversity Library for Multistage-Active Starting Points for Next-Generation Antimalarials” (ACS Infect Dis, 2020).

This series is described as follows: Toxicity liver stage against HepG2, at 10uM. The format is cell-based. Also noted: test concentration 10 uM, cell line HepG2-A16-CD81EGFP. The settings on record: human, HepG2-A16-CD81EGFP cells; read-out: INHIBITION
Put shortly:
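Uninfected HepG2-A16-CD81EGFP cells, 3 × 10^3 per well, 1536-well, plated on prespotted compound at 10 μM final, parasite-free screening media added to match infected plates; puromycin 10 μM positive, DMSO 0.5% negative; run in parallel with 48 h PbLuc assay at 37 °C, 5% CO2; viability by CellTiter-Glo luminescence, normalized to controls.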
Consider `O=S(=O)(C1CC1)N1C[C@H](Oc2ccccn2)[C@H]2OCCC[C@H]21`, for which the cytotoxicity at 10 µM is -3.7%.

Regarding `Cc1ccc(OCCC(=O)NC(C)c2ccncc2)cc1` (stereo not drawn), the cytotoxicity at 10 µM was -3.86%.

As to `CC(=O)N1CCC(c2nccnc2CNC(=O)c2cc[nH]n2)CC1`, the cytotoxicity at 10 µM was -6.27%.

`Cc1noc(C)c1CN(Cc1cccnc1)C1CN2CCC1CC2` (stereo not drawn): the cytotoxicity at 10 µM was 1.91%.

Regarding `CCOc1cccc(CNc2cccc(C(=O)OC)c2)c1O`, the cytotoxicity at 10 µM came to 7.36%.

Take `COCCCNC(=O)CN(C)C1CCCN(c2cccnn2)C1` (stereo not drawn): the cytotoxicity at 10 µM is -2.51%.

For `CCNC(=O)c1cn2cc(-c3ccccc3Cl)n(CC3CC3)c(=O)c2n1`, the cytotoxicity at 10 µM is 4.63%.

As for `CCCOC1CCCN(c2ccnc(C(=O)NCc3ccco3)c2)C1` (stereo not drawn), the cytotoxicity at 10 µM is 5.58%.

`COc1ccc(CCC(=O)N2CCNCC2C(=O)N2CCOCC2)cc1` (stereo not drawn): the cytotoxicity at 10 µM is 4.34%.

Take `O=C(CC1CCN(c2ncnc3cccc(F)c23)CC1)N1CCCC1`: the cytotoxicity at 10 µM was 7.28%.

As to `Cc1cc(OCc2ccc(C(=O)O)s2)ccc1Cl`, the cytotoxicity at 10 µM worked out at 12.2%.

For the compound `Cn1cc(C(C)(O)CNc2ccc(C(F)(F)F)cn2)cn1` (stereo not drawn), the cytotoxicity at 10 µM is -44.3%.

For the compound `CNC(=O)c1cc2ccccc2n1C`, the cytotoxicity at 10 µM came to 6.84%.

`Cc1cc(F)ccc1N1CCCC(NC(=O)CCc2ccncc2)C1` (stereo not drawn): the cytotoxicity at 10 µM is 8.72%.

Take `COc1c(C2CCCN2C(=O)c2cccnc2N(C)C)c(C)nn1C` (stereo not drawn): the cytotoxicity at 10 µM is -7.62%.

For the compound `COc1ccccc1C(C)CNC(=O)c1[nH]ncc1Br` (stereo not drawn), the cytotoxicity at 10 µM came to 18.1%.

Turning to `COCCN1CC2(CCC1=O)CCN(Cc1cc(F)ccc1Cl)CC2`, the cytotoxicity at 10 µM was 5.29%.

Take `CN(Cc1cnn(C)c1)C(=O)NCc1csc(Br)c1`: the cytotoxicity at 10 µM was determined as 0.568%.

Consider `CSc1sc2c(O)cc(=O)[nH]c2c1C(N)=O`, for which the cytotoxicity at 10 µM was -2.1%.

With `CCN(C)c1ncnc2c1CCN(C(=O)c1cccn1C)CC2`, the cytotoxicity at 10 µM is -67.8%.

With `CN(Cc1c(Cl)ccc2cccnc12)CC(C)(CO)CO`, the cytotoxicity at 10 µM is 7.6%.

As for `CN(C)c1nccc(C2CCCN(C(=O)CO)C2)n1` (stereo not drawn), the cytotoxicity at 10 µM was -29.1%.

Turning to `CCN(C)C[C@@H]1CN(C(=O)NC2CCCCC2)C[C@@H]1CO`, the cytotoxicity at 10 µM was -1.53%.

With `CCc1n[nH]c(C(=O)NCCn2ccnc2C)c1C`, the cytotoxicity at 10 µM is -9.29%.

In the case of `CCC(=O)NCC(=O)N(C)C(c1ccc(Cl)cc1)c1cccnc1` (stereo not drawn), the cytotoxicity at 10 µM turned out to be 3.88%.

With `Cc1cccc(COc2ccc(NC(=O)C(C)NC(N)=O)c(C)c2)c1` (stereo not drawn), the cytotoxicity at 10 µM was -28%.

For `CC(C)OCCC1CCCCN1S(N)(=O)=O` (stereo not drawn), the cytotoxicity at 10 µM is 7.36%.

As to `CN(Cc1ccncc1)C1COC2(CCN(Cc3nccn3C)CC2)C1` (stereo not drawn), the cytotoxicity at 10 µM is -98.7%.

Take `Cc1ccc(C)c(C(=O)N2CCOC(CCN(C)C)C2)c1` (stereo not drawn): the cytotoxicity at 10 µM was -0.63%.

On to `CCNc1ncc(C(=O)NCC2OCCc3ccccc32)cn1` (stereo not drawn), for which the cytotoxicity at 10 µM is -53.1%.

Take `CCOc1ccccc1OC1CCN(C(=O)c2cnsn2)CC1`: the cytotoxicity at 10 µM came out at 0.32%.

With `Cc1nn(C)c(C)c1C1COCCN1C(=O)c1cc(F)ccc1F` (stereo not drawn), the cytotoxicity at 10 µM was 3.38%.

For the compound `CC(C)OC(=O)N1CCC(Cc2cccc(C(N)=O)c2)C1` (stereo not drawn), the cytotoxicity at 10 µM was 7.56%.

Turning to `CN(C)c1ncc(I)c(C2CCCN2C)n1` (stereo not drawn), the cytotoxicity at 10 µM amounted to 3.7%.

Regarding `c1cnc(N2C[C@@H]3COC[C@]3(COCC3CCCC3)C2)nc1`, the cytotoxicity at 10 µM was -8.85%.

For `CC(C(=O)N1CCCN(c2ncccc2C#N)CC1)n1cncn1` (stereo not drawn), the cytotoxicity at 10 µM is -6.54%.

In the case of `COCCSc1ccc(C(C)NC(=O)Nc2cccnc2)cc1` (stereo not drawn), the cytotoxicity at 10 µM amounted to 12.3%.

Take `CN(C)CCO[C@H]1C[C@@H](O)C12CCN(c1cnccn1)CC2`: the cytotoxicity at 10 µM came out at 3.79%.

Consider `COc1ccccc1OCCNCc1c(C)nn(C)c1N(C)C`, for which the cytotoxicity at 10 µM was -2.9%.

As to `O=C(NC1CCCc2nc(N3CCCCC3)ncc21)C1CCCC1` (stereo not drawn), the cytotoxicity at 10 µM is -2.05%.

`CCn1cc(S(=O)(=O)N(C)Cc2c(Br)cnn2CC)c(C)n1`: the cytotoxicity at 10 µM was 3.3%.

For `N#Cc1cccc(CNCCC(=O)N2CCc3sccc3C2)c1`, the cytotoxicity at 10 µM was determined as 1.04%.

`O=C1CN(Cc2cc(O)c3cccc(F)c3n2)CCN1C1CCCC1`: the cytotoxicity at 10 µM came out at 4.45%.

As for `CSc1ccccc1C(=O)C1CCCN(Cc2cc(C(C)C)[nH]n2)C1` (stereo not drawn), the cytotoxicity at 10 µM was -4.01%.

In the case of `CCCn1nc2c(cc1=O)CN(Cc1ncc(C(C)(C)C)o1)CC2`, the cytotoxicity at 10 µM is -7.17%.

For the compound `CO[C@@H]1CCN(c2ncc(F)cn2)[C@@H]2CN(Cc3cccnc3)C[C@@H]21`, the cytotoxicity at 10 µM was found to be 11.8%.

As for `CCN1CCC(NC(=O)CN2CCCC2Cn2nc(C)cc2C)CC1` (stereo not drawn), the cytotoxicity at 10 µM is -6.83%.

`Cn1cccc1C(=O)N1CCC2(CC1)CN(c1cncnc1)C(=O)CO2`: the cytotoxicity at 10 µM was 4.35%.

`CC(C)CS(=O)(=O)CC(=O)NC1CCCCNC1=O` (stereo not drawn): the cytotoxicity at 10 µM was -3.03%.

On to `Cc1cc(F)c2c(c1)CCCN2Cc1nc2c(cnn2C)c(=O)[nH]1`, for which the cytotoxicity at 10 µM was determined as 1.89%.

For `CSCc1nc(CCNC(=O)C2CCCN(C(C)=O)C2)cs1` (stereo not drawn), the cytotoxicity at 10 µM was -4.84%.

As to `Cc1cc(CSCc2ccccn2)on1`, the cytotoxicity at 10 µM was determined as 7.69%.

Consider `CCC1CN(C(=O)c2cccc(OCc3cscn3)c2)CCO1` (stereo not drawn), for which the cytotoxicity at 10 µM was -7.51%.

Consider `COc1ccc(CNC(=O)NC(C)Cn2cccn2)cc1O` (stereo not drawn), for which the cytotoxicity at 10 µM was -3.1%.

`CNC(=O)C1Cc2ccccc2CN1CCc1cccs1` (stereo not drawn): the cytotoxicity at 10 µM is -0.837%.

As for `OC1CCN(c2ccnc(NCCc3ccccc3Cl)n2)CC1`, the cytotoxicity at 10 µM was 16.5%.

On to `CC(C)(O)CN1CCN(C(=O)c2cccc(CC#N)c2)CC1`, for which the cytotoxicity at 10 µM was -13.4%.

On to `Cc1ccc(C(C(=O)N2CCN(C(=O)c3ccc[nH]3)CC2)N(C)C)cc1` (stereo not drawn), for which the cytotoxicity at 10 µM is -10.7%.

For the compound `COC(=O)C1CCCN1C(=O)c1ccc(-n2nc(C)cc2C)cc1` (stereo not drawn), the cytotoxicity at 10 µM was -10.5%.

On to `Cc1[nH]ccc1C(=O)NCC1CC(=O)N(CCc2ccccc2)C1` (stereo not drawn), for which the cytotoxicity at 10 µM was -1.92%.

Turning to `CC(C)N1CCC(c2ccnc3c(C(=O)N4CCOCC4)ncn23)CC1`, the cytotoxicity at 10 µM is -5.89%.

Regarding `CCC(CC)c1cc(C(=O)N2CCCC(n3cncn3)C2)on1` (stereo not drawn), the cytotoxicity at 10 µM was -13.1%.

For the compound `c1ccc(OC[C@@H]2CCC[C@@]23CNCCO3)nc1`, the cytotoxicity at 10 µM turned out to be 9.93%.

Regarding `COc1cccc(OCC2CCCN(C(=O)c3cc(C)n[nH]3)C2)c1` (stereo not drawn), the cytotoxicity at 10 µM is -3.42%.

With `Cc1cc(C)cc(CCC(=O)N2CCN(c3cc(C)nc(N)n3)CC2)c1`, the cytotoxicity at 10 µM was -38.7%.

Consider `Cc1nc(CN2CCCC(Cn3cncn3)C2)no1` (stereo not drawn), for which the cytotoxicity at 10 µM came to 4.34%.

As to `COc1cccc(-c2noc(C3CCN(Cc4cccs4)C3)n2)c1` (stereo not drawn), the cytotoxicity at 10 µM was -0.192%.

Turning to `CNc1nc(C2CCCCN2C(=O)C(C)(C)OC)nc2c1CN(C)CC2` (stereo not drawn), the cytotoxicity at 10 µM is -6.61%.

`Cc1nnc(SCc2cccc(F)c2)n1CC(N)=O`: the cytotoxicity at 10 µM is -6.58%.

`CC(NC(=O)NCc1cccnc1N(C)C)c1ccc(F)cc1` (stereo not drawn): the cytotoxicity at 10 µM was -1.19%.

Take `Cc1ccc(C(O)CNC(=O)NCc2csc(C)n2)cc1` (stereo not drawn): the cytotoxicity at 10 µM was -5.13%.

Turning to `CN1CCN(CC2CC2)C(=O)c2cnc(N3CCCCC3)nc21`, the cytotoxicity at 10 µM stood at 4.84%.

On to `Cc1ccc(C(=O)N2CCN(Cc3ccccc3)CC2)n1C`, for which the cytotoxicity at 10 µM is -1.28%.

`Cc1nc[nH]c1C(=O)N1CCC2(CN(C)C(=O)O2)C1` (stereo not drawn): the cytotoxicity at 10 µM worked out at 2.99%.

In the case of `CCSc1ncc(CN2CCN(c3nc(C)ncc3C)CC2)cn1`, the cytotoxicity at 10 µM came to 27.3%.

As for `Nc1ccnc(CNc2cc(F)ccc2OCC2CCCO2)n1` (stereo not drawn), the cytotoxicity at 10 µM amounted to 17.4%.

For the compound `COc1ccc(S(=O)(=O)Cc2noc(CC(C)C)n2)cc1`, the cytotoxicity at 10 µM is 5.52%.

`Cc1noc(C)c1CN1C[C@@H]2C[C@@H](C)O[C@@H]2C1`: the cytotoxicity at 10 µM is 4.06%.

Regarding `Cc1cc(N2CCCC2)nc(CNS(=O)(=O)Cc2ccccc2)n1`, the cytotoxicity at 10 µM worked out at 7.48%.

Consider `Cc1nc(C)n(CCNC2CCN(c3ncnc4c(C)csc34)CC2)n1`, for which the cytotoxicity at 10 µM was found to be 4.35%.

In the case of `Cn1c(CS(=O)(=O)c2ccc(Cl)cc2)cc(=O)n(C)c1=O`, the cytotoxicity at 10 µM was 7.5%.

With `CS(=O)(=O)N1C[C@H]2CC[C@@H](C1)N(Cc1cscn1)C2=O`, the cytotoxicity at 10 µM is -9.35%.

For the compound `CCS(=O)(=O)N1CCC2(CCCN(c3ncc(F)cn3)C2)C1` (stereo not drawn), the cytotoxicity at 10 µM came to 10.3%.

For `O=C(c1cnn(-c2ccccc2F)c1)N1CCN(CCO)CC1`, the cytotoxicity at 10 µM was -8.18%.

As to `Cc1cc(NC(=O)CN2CCc3c(nc(C(C)C)n3C)C2)n(C)n1`, the cytotoxicity at 10 µM is -4.94%.

`OCCN1CCCC(c2nccnc2Oc2ccc(F)cc2)C1` (stereo not drawn): the cytotoxicity at 10 µM was determined as 25.6%.

Turning to `CNC(=O)C1CCN(c2cc(C3CCNCC3)nc(C)n2)C1` (stereo not drawn), the cytotoxicity at 10 µM was -6.43%.

For `COc1ccnc(N2CCN(C(=O)c3cc(C4CC4)[nH]n3)CC2)n1`, the cytotoxicity at 10 µM turned out to be 6.85%.

On to `CN(C)CCN(Cc1ccccn1)C(=O)Nc1cccc(F)c1`, for which the cytotoxicity at 10 µM was 8.94%.

As to `COCC(C)NC(=O)CN1CCC(CO)CC1` (stereo not drawn), the cytotoxicity at 10 µM is -6.16%.

Turning to `COc1ccc(CN2CC3(CCNCC3)CCC2=O)c(F)c1F`, the cytotoxicity at 10 µM was determined as 10.9%.

Take `Cn1ncnc1CNC(=O)N(CCCO)C1CCc2ccccc21` (stereo not drawn): the cytotoxicity at 10 µM is -5.95%.

Turning to `Cc1ccc2[nH]c([C@H]3CCN(CC4CCCCC4)C3)nc2c1`, the cytotoxicity at 10 µM was -3.45%.

`CC(C)c1nnc2n1CCN(C(=O)c1ccc3c(c1)COC3)C2`: the cytotoxicity at 10 µM is -6.22%.

For `CC(C)(C)n1cc(CNC2CCN(C(=O)c3ccco3)CC2)cn1`, the cytotoxicity at 10 µM is -8.08%.

On to `CC(C)N1CCCC1c1cc(C(F)(F)F)[nH]n1` (stereo not drawn), for which the cytotoxicity at 10 µM was determined as 0.171%.

As for `O=S(=O)(NCCN1CCCCC1Cn1cncn1)c1ccccc1` (stereo not drawn), the cytotoxicity at 10 µM was -9.12%.

In the case of `O=C(CN1CCCC1=O)N1CCC(O)(Cn2ccc3ccncc32)CC1`, the cytotoxicity at 10 µM is -5.55%.
